According to ChEMBL document CHEMBL3046177, “Plant growth inhibitory activity of p-hydroxyacetophenones and tremetones from Chilean endemic Baccharis species and some analogous: a comparative study” (J Agric Food Chem, 2002):
The source made the active and inactive calls.

Columns and labels:
Physalis ixocarpa [1] = test: Phytotoxicity against Physalis ixocarpa assessed as inhibition of shoot development during seeding stage after 120 hr; format: functional, organism-based
How it was run: (§1)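 Petri-dish seedling assay on filter paper wetted with test solution (MeOH < 1%), 28 °C in the dark. Coleoptile/hypocotyl and root lengths of all germinated seeds measured after 120 h, then plants dried to constant weight at 40 °C. Three replicates; 50% inhibitory concentrations by Probit analysis of percent inhibition versus concentration.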

Lactuca sativa [2] = test: Increase of root development during seeding stage in Lactuca sativa (lettuce) at 50 to 300 uM after 120 hr; format: functional, organism-based; how it was run: as §1
Lactuca sativa [3] = test: Phytotoxicity against Lactuca sativa (lettuce) assessed as inhibition of shoot development during seeding stage after 120 hr; format: functional, organism-based; how it was run: as §1
Lactuca sativa [4] = test: Phytotoxicity against Lactuca sativa (lettuce) assessed as inhibition of seed germination after 48 hr; format: functional
How it was run: (§2)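 Seeds of uniform size on Whatman No.1 filter paper in 85 mm Petri dishes, wetted with 8 or 10 mL deionized water or test solution (MeOH < 1%); controls got matching water/methanol. Sealed, incubated at 28 °C in the dark, scored at 48 h intervals; germination = 1 mm radicle extrusion. Three replicates.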

Lolium multiflorum [5] = test: Phytotoxicity against Lolium multiflorum (Italian ryegrass) assessed as inhibition of seed respiration during germination after 24 hr; format: functional, organism-based
How it was run: (§3)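 Oxygen uptake of germinating seeds measured polarographically with a Clark-type electrode at 25 °C in a nonilluminated cell over 5 and 10 min, at several compound concentrations. Expressed as percent of control (100%). Three experiments; RI50 from Probit analysis.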

Physalis ixocarpa [6] = test: Phytotoxicity against Physalis ixocarpa assessed as inhibition of root development during seeding stage after 120 hr; format: functional, organism-based; how it was run: as §1
Trifolium pratense [7] = test: Increase of root development during seeding stage in Trifolium pratense (red clover) at 50 to 300 uM after 120 hr; format: functional, organism-based; how it was run: as §1
Trifolium pratense [8] = test: Phytotoxicity against Trifolium pratense (red clover) assessed as inhibition of root development during seeding stage after 120 hr; format: functional, organism-based; how it was run: as §1
Lactuca sativa [9] = test: Phytotoxicity against Lactuca sativa (lettuce) assessed as inhibition of root development during seeding stage after 120 hr; format: functional, organism-based; how it was run: as §1
Lolium multiflorum [10] = test: Phytotoxicity against Lolium multiflorum (Italian ryegrass) assessed as inhibition of root development during seeding stage after 120 hr; format: functional, organism-based; how it was run: as §1
Lactuca sativa [11] = test: Phytotoxicity against Lactuca sativa (lettuce) assessed as inhibition of seed respiration during germination after 24 hr; format: functional, organism-based; how it was run: as §3
Lolium multiflorum [12] = test: Phytotoxicity against Lolium multiflorum (Italian ryegrass) assessed as inhibition of seed germination after 48 hr; format: functional; how it was run: as §2
Trifolium pratense [13] = test: Increase of shoot development during seeding stage in Trifolium pratense (red clover) at 200 uM after 120 hr; format: functional, organism-based; how it was run: as §1
[14] = test system: Lolium multiflorum (ryegrass); test: Phytotoxicity against Lolium multiflorum (ryegrass) assessed as inhibition of seed germination at 500 uM after 48 hr
Lolium multiflorum [15] = test: Increase of seed respiration during germination in Lolium multiflorum (Italian ryegrass)at 30 uM; format: functional, organism-based; how it was run: as §3
Physalis ixocarpa [16] = test: Phytotoxicity against Physalis ixocarpa assessed as inhibition of seed respiration during germination after 24 hr; format: functional, organism-based; how it was run: as §3
Trifolium pratense [17] = test: Phytotoxicity against Trifolium pratense (red clover) assessed as inhibition of seed respiration during germination after 24 hr; format: functional, organism-based; how it was run: as §3
Lolium multiflorum [18] = test: Phytotoxicity against Lolium multiflorum (Italian ryegrass) assessed as inhibition of seed germination at 500 uM after 48 hr; format: functional; how it was run: as §2
Trifolium pratense [19] = test: Phytotoxicity against Trifolium pratense (red clover) assessed as inhibition of shoot development during seeding stage after 120 hr; format: functional, organism-based; how it was run: as §1
Physalis ixocarpa [20] = test: Phytotoxicity against Physalis ixocarpa assessed as inhibition of seed germination after 48 hr; format: functional; how it was run: as §2
Lolium multiflorum [21] = test: Phytotoxicity against Lolium multiflorum (Italian ryegrass) assessed as inhibition of seed respiration during germination at 300 to 500 uM after 24 hr; format: functional, organism-based; how it was run: as §3
Physalis ixocarpa [22] = test: Increase of shoot development during seeding stage in Physalis ixocarpa up to 50 uM after 120 hr; format: functional, organism-based; how it was run: as §1
Lolium multiflorum [23] = test: Phytotoxicity against Lolium multiflorum (Italian ryegrass) assessed as inhibition of shoot development during seeding stage after 120 hr; format: functional, organism-based; how it was run: as §1
Trifolium pratense [24] = test: Phytotoxicity against Trifolium pratense (red clover) assessed as inhibition of seed germination after 48 hr; format: functional; how it was run: as §2

CC(=O)c1ccc(O[C@@H]2O[C@H](CO)[C@@H](O)[C@H](O)[C@H]2O)cc1 [PICEIN]
inactive: I50 (Physalis ixocarpa [1]) | I50 (Lactuca sativa [3]) | GI50 (Lactuca sativa [4]) | I50 (Lolium multiflorum [5]) | I50 (Physalis ixocarpa [6]) | I50 (Trifolium pratense [8]) | I50 (Lactuca sativa [9]) | I50 (Lolium multiflorum [10]) | I50 (Lactuca sativa [11]) | GI50 (Lolium multiflorum [12]) | I50 (Physalis ixocarpa [16]) | I50 (Trifolium pratense [17]) | I50 (Trifolium pratense [19]) | GI50 (Physalis ixocarpa [20]) | I50 (Lolium multiflorum [23]) | GI50 (Trifolium pratense [24])
30%: inhibition at 500 µM [14] | inhibition at 500 µM (Lolium multiflorum [18])
active: Activity (Lactuca sativa [2]) | Activity (Trifolium pratense [7]) | Activity (Trifolium pratense [13]) | Activity (Lolium multiflorum [15]) | Activity (Lolium multiflorum [21]) | Activity (Physalis ixocarpa [22])

CC(=O)Oc1ccc(C(C)=O)cc1 [4-(ACETATE)ACETOPHENONE]
77.3 µM: IC50 (Lolium multiflorum [23]; read-out: I50)
75.5 µM: IC50 (Lolium multiflorum [10]; read-out: I50)
234 µM: IC50 (Trifolium pratense [19]; read-out: I50)
inactive: I50 (Physalis ixocarpa [1]) | I50 (Lolium multiflorum [5]) | I50 (Physalis ixocarpa [6]) | I50 (Lactuca sativa [11]) | I50 (Physalis ixocarpa [16]) | I50 (Trifolium pratense [17]) | GI50 (Physalis ixocarpa [20])
75.3 µM: GI50 (Lolium multiflorum [12])
39.1 µM: IC50 (Lactuca sativa [3]; read-out: I50)
221 µM: IC50 (Trifolium pratense [8]; read-out: I50)
233 µM: GI50 (Trifolium pratense [24])
30%: inhibition at 500 µM [14] | inhibition at 500 µM (Lolium multiflorum [18])
38.9 µM: IC50 (Lactuca sativa [9]; read-out: I50)
active: Activity (Lactuca sativa [2]) | Activity (Trifolium pratense [7]) | Activity (Trifolium pratense [13]) | Activity (Lolium multiflorum [15]) | Activity (Lolium multiflorum [21]) | Activity (Physalis ixocarpa [22])
41 µM: GI50 (Lactuca sativa [4])
